According to ChEMBL document CHEMBL1132793, “Chiral synthesis and pharmacological evaluation of NPS 1407: a potent, stereoselective NMDA receptor antagonist” (Bioorg Med Chem Lett, 2000):

Legend:
Mus musculus [1] = test: Relative anticonvulsant potency in frings mice by peroral administration expressed as effective dose; assay type: functional; conditions: po
Mus musculus [2] = test: Relative anticonvulsant potency in frings mice by intraperitoneal administration expressed as effective dose; assay type: functional; conditions: ip
Method in brief: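 Frings audiogenic seizure-susceptible mice of both sexes (18–25 g), in groups of eight, given varying ip doses. At the time of peak effect, each mouse was exposed to a 110 dB (11 kHz) sound for 20 s and observed for 25 s. Absence of hindlimb tonic extension counted as protection. ED50 by probit analysis.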

Glutamate NMDA receptor [3] = test: The compound was tested in vitro for the inhibition of N-methyl-D-aspartate glutamate receptor in rat cerebellar granule cells (RCGCs).
Method in brief: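 Cultured rat cerebellar granule cells; cytosolic calcium rise stimulated by NMDA (50 µM) plus glycine (1 µM). Multiple cumulative concentration–response curves with at least five concentrations per test substance; IC50 by logit analysis.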

Mus musculus [4] = test: Lethality in mice following 30 mg/kg/day ip dose; 4/7; assay type: ADME, organism-based; set-up: route intraperitoneal; conditions: in vivo
[5] = Relative anticonvulsant potency in frings mice by peroral administration expressed as toxic dose; assay type: ADME, organism-based; conditions: mouse, in vivo, po
Mus musculus [6] = test: Lethality in mice following 60 mg/kg/day ip dose; 8/8; assay type: ADME, organism-based; set-up: route intraperitoneal; conditions: in vivo
Glutamate NMDA receptor [7] = test: The compound was tested in vitro for the displacement of the radioligand (+)-[3H]-MK-801 from synaptic plasma membranes from rat cortex against N-methyl-D-aspartate glutamate receptor; assay type: cell-free

SMILES	ED50 (Mus musculus [1]) [mg/kg]	ED50 (Mus musculus [2]) [mg/kg]	IC50 (Glutamate NMDA receptor [3]) [nM]	Lethality (Mus musculus [4])	TD50 [5] [mg/kg]	Lethality (Mus musculus [6])	IC50 (Glutamate NMDA receptor [7]) [nM]
NCCC(c1cccc(F)c1)c1cccc(F)c1	9.7	2.1	–	–	–	–	–
CC(N)CC(c1cccc(F)c1)c1cccc(F)c1 (configuration not stated)	5.1	4.9	145	Lethal	18.3	Lethal	1040
C[C@H](N)CC(c1cccc(F)c1)c1cccc(F)c1	7.3	2.7	89	–	18.6	–	762
C[C@@H](N)CC(c1cccc(F)c1)c1cccc(F)c1	–	9.1	1110	–	–	–	4500
